Consider 30 molecules from ChEMBL document CHEMBL1139369, “Discovery and structure-activity relationship of P1-P3 ketoamide derived macrocyclic inhibitors of hepatitis C virus NS3 protease” (J Med Chem, 2009).

The structures appear in SMILES notation. Activity calls are given as the source filed them. The rule behind the calls is not given here.

The test system of one series is Hepatitis C virus. Kind of series: Antiviral activity against HCV by genotype 1 replicon based cellular assay. In kind it is functional, Hepacivirus hominis.
The nature of series [1]: Binding affinity to HCV NS3 protease. Further details: species or system Hepacivirus hominis.
The subject of the next series is Rattus norvegicus. Kind of series: (§1) AUC (0 to 6 hrs) in rat at 10 mg/kg, po. In kind it is ADME, organism-based, Plasma. Also on record: time < 6 hr, dose 10 mg/kg, route oral. To be noted: in vivo, 6 h. The essentials:
(§2)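 Rapid rat assay: oral dosing at 10 mg/kg in 0.4% HPMC. Blood drawn periodically and pooled; plasma AUC calculated over 0–6 h.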

Series [2] in a line: Ratio of Ki for human neutrophil elastase to Ki for HCV NS3 protease. The essentials: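 Selectivity index: Ki* against human neutrophil elastase divided by Ki* against HCV NS3 protease, both from enzyme binding measurements.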
Series [3] in a line: as §1. Further details: time < 6 hr, dose 10 mg/kg, route oral. The note with it: plasma. In kind it is ADME, organism-based, Plasma. The essentials: as §2
The nature of series [4]: AUC (0 to 6 hrs) in rat at 5 mg/kg, po. In kind it is ADME, organism-based. Also on record: time < 6 hr, dose 5 mg/kg, route oral. To be noted: plasma. The essentials:
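Rapid rat plasma-level assay with oral dosing at 5 mg/kg in 0.4% HPMC; plasma exposure expressed as AUC.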

In the series with Hepatitis C virus, `CC(C)(C)NC(=O)N[C@H]1CCCCCCCCCC[C@@H](C(=O)C(N)=O)NC(=O)[C@H]2[C@H]3[C@@H](CN2C1=O)C3(C)C` had an EC90 of 1000 nM. In series [1], this molecule returned a Ki of 59 nM.
In turn, `CC1(NC(=O)N[C@H]2CCCCCCCCCC[C@@H](C(=O)C(N)=O)NC(=O)[C@@H]3C4C(CN3C2=O)C4(C)C)CCCCC1` (single isomer, unassigned) came in with a concentration for an effect of 90% (EC90) with Hepatitis C virus of 400 nM. The affinity in series [1], expressed as Ki, was 36 nM.
`C=CCNC(=O)C(=O)[C@@H]1CCCCCCCCC[C@H](NC(=O)N[C@H](C(=O)C2CC2)C2CCCCC2)C(=O)N2C[C@@H]3[C@H]([C@H]2C(=O)N1)C3(C)C` yielded an EC90 in the series with Hepatitis C virus of 280 nM. For the same molecule, the Ki in series [1] was found to be 6 nM. Also, in the series on Rattus norvegicus, the Activity result is recorded as “Not Active”.
For `CC(C)(C)OC(=O)[C@@H](NC(=O)N[C@H]1CCCCCCCCCC[C@@H](C(=O)C(N)=O)NC(=O)[C@@H]2[C@H]3[C@@H](CN2C1=O)C3(C)C)C(C)(C)C`, it took 400 nM to reach the 90% level with Hepatitis C virus (EC90). Besides, the affinity in series [1] corresponds to a Ki of 37 nM.
In the case of `CN(C)C(=O)[C@@H](NC(=O)CNC(=O)C(=O)[C@@H]1CCCC/C=C/CCCC[C@H](NC(=O)OC(C)(C)C)C(=O)N2CC3C([C@H]2C(=O)N1)C3(C)C)c1ccccc1` (single isomer, unassigned), the Ratio Ki in series [2] came to 1400. In the series on Hepatitis C virus, this molecule displayed a 90% effect concentration (EC90) of 300 nM. This molecule also gave a Ki in series [1] of 5 nM.
In series [1], `C=CCCCC[C@H](NC(=O)[C@@H]1[C@H]2[C@@H](CN1C(=O)[C@H](CCCCC=C)NC(=O)OC(C)(C)C)C2(C)C)C(=O)C(N)=O` displayed a Ki of 250 nM.
`C=CCNC(=O)C(=O)[C@@H]1CCCCCCCCC[C@H](NC(=O)N[C@H](CN(C)S(=O)(=O)c2ccccn2)C(C)(C)C)C(=O)N2CC3C([C@H]2C(=O)N1)C3(C)C` (single isomer, unassigned) showed an EC90 in the series with Hepatitis C virus of 90 nM. In series [1], this molecule came in with an inhibition constant (Ki) of 7 nM. The AUC(0-t) at 6 h in series [3] amounted to 0.84 µM·h.
In the case of `C=CCNC(=O)C(=O)[C@@H]1CCCCCCCCC[C@H](NC(=O)N[C@H](CN(C)S(=O)(=O)c2cccs2)C(C)(C)C)C(=O)N2CC3C([C@H]2C(=O)N1)C3(C)C` (single isomer, unassigned), the Ki in series [1] was 5 nM. The same molecule gave an AUC(0-t) at 6 h in series [3] of 1.26 µM·h.
In turn, `C=CCNC(=O)C(=O)[C@@H]1CCCCCCCCC[C@H](NC(=O)N[C@H](CN2C(=O)CN(C)CC2=O)C(C)(C)C)C(=O)N2CC3C([C@H]2C(=O)N1)C3(C)C` (single isomer, unassigned) returned an EC90 in the series with Hepatitis C virus of 30 nM. This molecule displayed an inhibition constant (Ki) in series [1] of 4 nM. The molecule also registered an area under the curve AUC(0-t) at 6 h in series [3] of 0.28 µM·h.
Regarding `C=CCNC(=O)C(=O)[C@@H]1CCCCCCCCC[C@H](NC(=O)N[C@H](CN2C(=O)CC(C)(C)CC2=O)C(C)(C)C)C(=O)N2CC3C([C@H]2C(=O)N1)C3(C)C` (single isomer, unassigned), the 90% effect level in the series on Hepatitis C virus (EC90) was put at 20 nM. In series [1], this molecule came in with a Ki of 2 nM. Besides, the AUC(0-t) at 6 h in series [3] was found to be 1.1 µM·h.
Take `C=CCNC(=O)C(=O)[C@@H]1CCCCCCCCC[C@H](NC(=O)N[C@H](CN2Cc3sccc3S2(=O)=O)C(C)(C)C)C(=O)N2C[C@@H]3[C@H]([C@H]2C(=O)N1)C3(C)C`: the EC90 with Hepatitis C virus amounted to 150 nM. For the same molecule, in series [1], the Ki was 7 nM. The molecule further returned an AUC(0-t) at 6 h in series [3] of 0.84 µM·h.
`CC(C)(C)OC(=O)N[C@H]1CCCCCCCCCC[C@@H](C(=O)C(=O)NCC(=O)NCc2ccccc2)NC(=O)[C@@H]2[C@H]3[C@@H](CN2C1=O)C3(C)C` registered a concentration for an effect of 90% (EC90) with Hepatitis C virus of 2000 nM. This molecule also had an inhibition constant Ki in series [1] of 89 nM.
In turn, `CCNC(=O)C(=O)[C@@H]1CCCCCCCCC[C@H](NC(=O)N[C@H](CN(C)S(=O)(=O)c2cccs2)C(C)(C)C)C(=O)N2CC3C([C@H]2C(=O)N1)C3(C)C` (single isomer, unassigned) displayed a Ki in series [1] of 10 nM.
As to `CC(C)(C)OC(=O)N[C@H]1CCCCCCCCCC[C@@H](C(=O)C(N)=O)NC(=O)[C@@H]2C3C(CN2C1=O)C3(C)C` (single isomer, unassigned), the EC90 with Hepatitis C virus amounted to 900 nM. In series [1], this molecule came in with an inhibition constant Ki of 59 nM.
`CC(C)(C)NC(=O)C(=O)[C@@H]1CCCCCCCCCC[C@H](NC(=O)OC(C)(C)C)C(=O)N2CC3C([C@H]2C(=O)N1)C3(C)C` (single isomer, unassigned): in the series with Hepatitis C virus (Hepacivirus hominis), the result was inactive. This molecule also showed a Ki in series [1] of 6000 nM.
In the series with Hepatitis C virus, `C=CCNC(=O)C(=O)[C@@H]1CCCCCCCCC[C@H](NC(=O)N[C@H](CN(C)S(C)(=O)=O)C(C)(C)C)C(=O)N2C[C@@H]3[C@H]([C@H]2C(=O)N1)C3(C)C` returned an EC90 of 55 nM. This molecule gave a Ki in series [1] of 3 nM. This molecule returned an AUC(0-t) at 6 h in series [3] of 0.36 µM·h.
In series [1], `CCCNC(=O)C(=O)[C@@H]1CCCCCCCCC[C@H](NC(=O)N[C@H](CN(C)S(=O)(=O)c2cccs2)C(C)(C)C)C(=O)N2CC3C([C@H]2C(=O)N1)C3(C)C` (single isomer, unassigned) returned a Ki of 14 nM. In other words, the double-digit nanomolar range.
Consider `C=CCNC(=O)C(=O)[C@@H]1CCCCCCCCC[C@H](NC(=O)N[C@H](CN2CCC(C)(C)CC2=O)C(C)(C)C)C(=O)N2C[C@@H]3[C@H]([C@H]2C(=O)N1)C3(C)C`, for which the 90% effect level in the series with Hepatitis C virus (EC90) was put at 20 nM. The molecule also returned an inhibition constant Ki in series [1] of 2 nM. The molecule further returned an exposure AUC(0-t) at 6 h in series [3] of 1.5 µM·h.
Molecule `C=CCNC(=O)C(=O)[C@@H]1CCCCCCCCC[C@H](NC(=O)N[C@H](CN2C(=O)c3ccccc3C2=O)C(C)(C)C)C(=O)N2CC3C([C@H]2C(=O)N1)C3(C)C` (single isomer, unassigned) had an EC90 in the series on Hepatitis C virus of 100 nM. In series [1], the inhibition constant (Ki) came to 16 nM. This molecule returned an AUC(0-t) at 6 h in series [3] of 1.2 µM·h.
For the molecule `C=CCNC(=O)C(=O)[C@@H]1CCCCCCCCC[C@H](NC(=O)N[C@H](C(=O)C2CC2)C(C)C)C(=O)N2CC3C([C@H]2C(=O)N1)C3(C)C` (single isomer, unassigned), in the series with Hepatitis C virus, the EC90 was determined as 480 nM. This molecule also displayed a Ki in series [1] of 20 nM. In the series with Rattus norvegicus, the Activity entry is listed as “Not Active”.
`C=CCNC(=O)C(=O)[C@@H]1CCCCCCCCC[C@H](NC(=O)N[C@H](CN2C(=O)C3CCC(C3)C2=O)C(C)(C)C)C(=O)N2CC3C([C@H]2C(=O)N1)C3(C)C` (single isomer, unassigned): the concentration for an effect of 90% (EC90) in the series on Hepatitis C virus turned out to be 15 nM. Moreover, the Ki in series [1] was found to be 3 nM. Moreover, the AUC(0-t) at 6 h in series [3] worked out at 0.31 µM·h.
`CN(C[C@@H](NC(=O)N[C@H]1CCCCCCCCC[C@@H](C(=O)C(N)=O)NC(=O)[C@@H]2[C@H]3[C@@H](CN2C1=O)C3(C)C)C(C)(C)C)S(=O)(=O)c1cccs1` showed an EC90 in the series on Hepatitis C virus of 70 nM. The molecule also came in with an inhibition constant (Ki) in series [1] of 2 nM.
`CC(C)[C@H](NC(=O)N[C@H]1CCCCCCCCC[C@@H](C(=O)C(N)=O)NC(=O)[C@@H]2C3C(CN2C1=O)C3(C)C)C(=O)C1CC1` (single isomer, unassigned): the EC90 in the series with Hepatitis C virus is 100 nM. The inhibition constant Ki in series [1] amounted to 11 nM.
On the same counts, the results for `CC1(C)C2CN3C(=O)[C@@H](NC(=O)N[C@H](C(=O)C4CC4)C4CCCCC4)CCCCCCCCC[C@@H](C(=O)C(N)=O)NC(=O)[C@@H]3C21` (single isomer, unassigned) are 180 nM and 11 nM.
On to `CN(C)C(=O)[C@@H](NC(=O)CNC(=O)C(=O)[C@@H]1CCCCCCCCCC[C@H](NC(=O)OC(C)(C)C)C(=O)N2CC3C([C@H]2C(=O)N1)C3(C)C)c1ccccc1` (single isomer, unassigned), for which the Ratio Ki in series [2] turned out to be 780. The concentration for an effect of 90% (EC90) with Hepatitis C virus is 600 nM. Moreover, in series [1], the inhibition constant Ki came to 6 nM.
In turn, `CN(C[C@@H](NC(=O)N[C@H]1CCCCCCCCC[C@@H](C(=O)C(N)=O)NC(=O)[C@@H]2C3C(CN2C1=O)C3(C)C)C(C)(C)C)S(C)(=O)=O` (single isomer, unassigned) had a 90% effect concentration (EC90) in the series with Hepatitis C virus of 250 nM. For the same molecule, the affinity in series [1], expressed as Ki, was 3 nM.
`CC(C)(C)NC(=O)N[C@H](C(=O)N1CC2C([C@H]1C(=O)NC(CC1CCC1)C(=O)C(N)=O)C2(C)C)C(C)(C)C` (single isomer, unassigned) [BOCEPREVIR]: the Ratio Ki in series [2] worked out at 2200. The molecule further gave a 90% effect concentration (EC90) in the series with Hepatitis C virus of 350 nM. For the same molecule, the inhibition constant Ki in series [1] came to 14 nM.
`C=CCNC(=O)C(=O)[C@@H]1CCCCCCCCC[C@H](NC(=O)N[C@H](CN(C)S(=O)(=O)N(C)C)C(C)(C)C)C(=O)N2C[C@@H]3[C@H]([C@H]2C(=O)N1)C3(C)C`: the EC90 in the series on Hepatitis C virus stood at 60 nM. The inhibition constant (Ki) in series [1] was 13 nM. Also, the exposure AUC(0-t) at 6 h in series [4] was determined as 1.04 µM·h.
With `CN(C)C(=O)[C@@H](NC(=O)CNC(=O)C(=O)[C@@H]1CCCCCCCCCC[C@H](NC(=O)NC(C)(C)C)C(=O)N2C[C@@H]3[C@H]([C@H]2C(=O)N1)C3(C)C)c1ccccc1`, the Ratio Ki in series [2] stood at 980. In addition, the EC90 in the series on Hepatitis C virus was 1000 nM. Besides, in series [1], the Ki is 6 nM.
`CN(C[C@@H](NC(=O)N[C@H]1CCCCCCCCC[C@@H](C(=O)C(=O)NCC2CC2)NC(=O)[C@@H]2C3C(CN2C1=O)C3(C)C)C(C)(C)C)S(=O)(=O)c1cccs1` (single isomer, unassigned) had an inhibition constant (Ki) in series [1] of 21 nM. In series [3], this molecule came in with an AUC(0-t) at 6 h of 0.4 µM·h.
